Laboratory results as given in ChEMBL document CHEMBL1145465, “PhoU is a persistence switch involved in persister formation and tolerance to multiple antibiotics and stresses in Escherichia coli” (2007).

Legend:
Escherichia coli [1] = test: Antibacterial activity against Escherichia coli K12 PhoU wild type W3110 assessed as cell count in stationary phase at 100 ug/ml after 10 days; format: functional
Method in brief: (§1)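 Log-phase or stationary-phase cultures exposed to ampicillin 100 μg/ml in MOPS minimal medium (pH 5.0) at 37°C without shaking, for 5 h up to 10 days. Aliquots were taken at each time point, washed in saline and plated on LB plates for viable CFU/ml.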

Escherichia coli [2] = test: Antibacterial activity against Escherichia coli K12 mutant JHU313 containing plasmid vector at 100 ug/ml after 48 hrs by disc diffusion method; format: functional
Method in brief: (§2)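 Kirby-Bauer disc assay: log-phase LB culture was spread on LB agar for confluent growth. 7-mm nitrocellulose discs were soaked in antibiotic at the listed concentration and placed on the agar. After 48 h at 37°C, the diameter of the inhibition zone was measured in mm.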

Escherichia coli [3] = test: Antibacterial activity against Escherichia coli K12 mutant JHU313 assessed as cell count at 100 ug/ml
Escherichia coli [4] = test: Antibacterial activity against Escherichia coli K12 PhoU wild type W3110 at 6 ug/ml after 48 hrs by disc diffusion method; format: functional
Method in brief: (§3)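 Kirby-Bauer disc assay. Log-phase LB culture (10⁸ bacteria) was spread for confluent growth on LB agar. 7 mm nitrocellulose discs soaked in antibiotic at the listed concentrations were laid on the agar. Inhibition zone diameter (mm) was measured after 48 h at 37°C.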

Escherichia coli [5] = test: Antibacterial activity against Escherichia coli K12 containing PhoU mutant assessed as cell count in log phase at 100 ug/ml after 5 hrs; format: functional
Method in brief: (§4)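 Log-phase or stationary-phase cultures were exposed to ampicillin (100 μg/ml) or norfloxacin (3 μg/ml) in MOPS minimal medium, pH 5.0, at 37°C without shaking, for 5 h to 10 days. Aliquots were saline-washed and plated on LB for CFU/ml.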

Escherichia coli [6] = test: Antibacterial activity against Escherichia coli K12 containing PhoU mutant assessed as cell count in stationary phase at 100 ug/ml after 5 hrs; format: functional; method in brief: as §4
Escherichia coli [7] = test: Antibacterial activity against Escherichia coli K12 mutant JHU313 containing plasmid PhoU at 100 ug/ml after 48 hrs by disc diffusion method; format: functional; method in brief: as §2
Escherichia coli [8] = test: Antibacterial activity against Escherichia coli K12 containing deletion deltaphoBR mutant assessed as cell count in stationary phase at 100 ug/ml after 72 hrs; format: functional
Method in brief: (§5)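 Deletion mutants were made by the Datsenko–Wanner method. Log-phase or stationary-phase cultures were exposed to ampicillin at 100 μg/ml. CFU/ml was determined at the start and after 5, 24 and 72 h of exposure.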

Escherichia coli [9] = test: Antibacterial activity against Escherichia coli K12 containing deletion deltaphoU mutant assessed as cell count in log phase at 100 ug/ml after 5 hrs; format: functional
Method in brief: (§6)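 Wild-type W3110-derived deletion mutants were made by the Datsenko–Wanner method. Log-phase or stationary-phase cultures were exposed to ampicillin 100 μg/ml in MOPS minimal medium at pH 5.0, at 37°C without shaking. Aliquots were taken at set times, washed in saline and plated on LB for viable CFU/ml.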

Escherichia coli [10] = test: Antibacterial activity against Escherichia coli K12 containing deletion deltaphoR mutant assessed as cell count in log phase at 100 ug/ml after 24 hrs; format: functional; method in brief: as §6
Escherichia coli [11] = test: Antibacterial activity against Escherichia coli K12 mutant JHU313 containing plasmid vector at 6 ug/ml after 48 hrs by disc diffusion method; format: functional
Method in brief: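 Kirby-Bauer paper-disc assay: log-phase E. coli (10⁸ bacteria) grown in LB broth, spread on LB agar for confluent growth; 7 mm nitrocellulose discs soaked with antibiotic solution at the listed concentration (μg/ml) placed on surface; incubated 37°C for 48 h; diameter of growth-inhibition zone measured in mm. Strain is the phoU transposon mutant transformed by electroporation with empty vector control.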

Escherichia coli [12] = test: Antibacterial activity against Escherichia coli K12 PhoU wild type W3110 assessed as cell count in log phase at 100 ug/ml after 5 hrs; format: functional; method in brief: as §1
Escherichia coli [13] = test: Antibacterial activity against Escherichia coli K12 containing PhoU mutant assessed as cell count in stationary phase at 100 ug/ml after 1 day; format: functional; method in brief: as §4
Escherichia coli [14] = test: Antibacterial activity against Escherichia coli K12 mutant JHU313 containing plasmid PhoU at 25 ug/ml after 48 hrs by disc diffusion method; format: functional; method in brief: as §2
Escherichia coli [15] = test: Antibacterial activity against Escherichia coli K12 containing deletion deltaphoBR mutant assessed as cell count in stationary phase at 100 ug/ml after 5 hrs; format: functional; method in brief: as §5
Escherichia coli [16] = test: Antibacterial activity against Escherichia coli K12 PhoU wild type W3110 at 1.5 ug/ml after 48 hrs by disc diffusion method; format: functional
Method in brief: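 Kirby-Bauer disc assay. Log-phase LB broth culture (10⁸ bacteria) was spread on LB agar for confluent growth. 7 mm nitrocellulose discs soaked in antibiotic solution at the listed concentration were placed on the agar. Inhibition zone diameter (mm) was measured after 48 h at 37°C.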

Escherichia coli [17] = test: Antibacterial activity against Escherichia coli K12 PhoU wild type W3110 assessed as cell count in stationary phase at 3 ug/ml after 1 week; format: functional; method in brief: as §4
Escherichia coli [18] = test: Antibacterial activity against Escherichia coli K12 containing deletion deltaphoU mutant assessed as cell count in log phase at 3 ug/ml after 1 day; format: functional
Method in brief: (§7)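 Log-phase or stationary-phase cultures of the ΔphoU deletion mutant (Datsenko–Wanner construction) were exposed to norfloxacin 3 μg/ml in MOPS minimal medium, pH 5.0, at 37°C without shaking, for up to 10 days. Sampled aliquots were washed in saline and plated on LB agar for CFU/ml.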

Escherichia coli [19] = test: Antibacterial activity against Escherichia coli K12 containing deletion deltaphoU mutant assessed as cell count in stationary phase at 3 ug/ml after 5 hrs; format: functional; method in brief: as §7
Escherichia coli [20] = test: Antibacterial activity against Escherichia coli K12 containing deletion deltaphoU mutant assessed as cell count in stationary phase at 3 ug/ml after 3 days; format: functional; method in brief: as §7
Escherichia coli [21] = test: Antibacterial activity against Escherichia coli K12 containing PhoU mutant assessed as cell count in stationary phase at 3 ug/ml after 5 days; format: functional; method in brief: as §4
Escherichia coli [22] = test: Antibacterial activity against Escherichia coli K12 containing deletion deltaphoU mutant assessed as cell count in log phase at 3 ug/ml after 5 hrs; format: functional; method in brief: as §7
Escherichia coli [23] = test: Antibacterial activity against Escherichia coli K12 PhoU wild type W3110 assessed as cell count in log phase at 3 ug/ml after 5 hrs; format: functional; method in brief: as §4
Escherichia coli [24] = test: Antibacterial activity against Escherichia coli K12 containing PhoU mutant assessed as cell count in log phase at 3 ug/ml after 10 days; format: functional; method in brief: as §4
Escherichia coli [25] = test: Antibacterial activity against Escherichia coli K12 mutant JHU313 containing plasmid vector at 0.1 ug/ml after 48 hrs by disc diffusion method; format: functional; method in brief: as §2
Escherichia coli [26] = test: Antibacterial activity against Escherichia coli K12 PhoU wild type W3110 at 4 ug/ml after 48 hrs by disc diffusion method; format: functional; method in brief: as §3
Escherichia coli [27] = test: Antibacterial activity against Escherichia coli K12 containing PhoU mutant assessed as cell count in stationary phase at 3 ug/ml after 5 hrs; format: functional; method in brief: as §4
Escherichia coli [28] = test: Antibacterial activity against Escherichia coli K12 mutant JHU313 containing plasmid PhoU at 2 ug/ml after 48 hrs by disc diffusion method; format: functional; method in brief: as §2
Escherichia coli [29] = test: Antibacterial activity against Escherichia coli K12 containing deletion deltaphoU mutant assessed as cell count in stationary phase at 3 ug/ml after 10 days; format: functional; method in brief: as §7

## CC1(C)S[C@@H]2[C@H](NC(=O)[C@H](N)c3ccccc3)C(=O)N2[C@H]1C(=O)O [AMPICILLIN]
Escherichia coli [1]
  CFU: 2 10^5/ml
Escherichia coli [2]
  inhibition zone (IZ): 45 mm
Escherichia coli [3]
  CFU: 1.4 10^7/ml
Escherichia coli [4]
  inhibition zone (IZ): 25 mm
Escherichia coli [5]
  CFU: 20 mL⁻¹
Escherichia coli [6]
  CFU: 2 10^8/ml
Escherichia coli [7]
  inhibition zone (IZ): 40 mm
Escherichia coli [8]
  CFU: 2 10^8/ml
Escherichia coli [9]
  CFU: 1 10^2/ml
Escherichia coli [10]
  CFU: 1 10^2/ml
Escherichia coli [11]
  inhibition zone (IZ): 34 mm
Escherichia coli [12]
  CFU: 3 10^3/ml
Escherichia coli [13]
  CFU: 1 10^7/ml
Escherichia coli [14]
  inhibition zone (IZ): 36 mm
Escherichia coli [15]
  CFU: 3 10^9/ml
Escherichia coli [16]
  inhibition zone (IZ): 21 mm

## CCn1cc(C(=O)O)c(=O)c2cc(F)c(N3CCNCC3)cc21 [NORFLOXACIN]
Escherichia coli [17]
  CFU: 1.5 10^4/ml
Escherichia coli [18]
  CFU: 1 10^6/ml
Escherichia coli [19]
  CFU: 6 10^8/ml
Escherichia coli [20]
  CFU: 3 10^5/ml
Escherichia coli [21]
  CFU: 0 mL⁻¹
Escherichia coli [22]
  CFU: 5 10^7/ml
Escherichia coli [23]
  CFU: 1 10^8/ml
Escherichia coli [24]
  CFU: 0 mL⁻¹
Escherichia coli [25]
  inhibition zone (IZ): 29 mm
Escherichia coli [26]
  inhibition zone (IZ): 32 mm
Escherichia coli [27]
  CFU: 3 10^8/ml
Escherichia coli [28]
  inhibition zone (IZ): 35 mm
Escherichia coli [29]
  CFU: 0 mL⁻¹
